Reference: ChEMBL document CHEMBL3877306, “Triazole Ureas Act as Diacylglycerol Lipase Inhibitors and Prevent Fasting-Induced Refeeding” (J Med Chem, 2017)
Calls of active or inactive are those of the source. The rule behind the calls is not given here.

How the values were obtained:
[1] = target: T1, Diacylglycerol lipase-alpha (Mus musculus, UniProt Q6WQJ1); assay: Inhibition of MB064 probe binding to DAGLalpha in mouse brain membrane proteome preincubated for 30 mins followed by MB064 probe addition measured after 20 mins by gel-based competitive activity based protein profiling assay; format: cell membranes
T1 sequence (Q6WQJ1 whole entry): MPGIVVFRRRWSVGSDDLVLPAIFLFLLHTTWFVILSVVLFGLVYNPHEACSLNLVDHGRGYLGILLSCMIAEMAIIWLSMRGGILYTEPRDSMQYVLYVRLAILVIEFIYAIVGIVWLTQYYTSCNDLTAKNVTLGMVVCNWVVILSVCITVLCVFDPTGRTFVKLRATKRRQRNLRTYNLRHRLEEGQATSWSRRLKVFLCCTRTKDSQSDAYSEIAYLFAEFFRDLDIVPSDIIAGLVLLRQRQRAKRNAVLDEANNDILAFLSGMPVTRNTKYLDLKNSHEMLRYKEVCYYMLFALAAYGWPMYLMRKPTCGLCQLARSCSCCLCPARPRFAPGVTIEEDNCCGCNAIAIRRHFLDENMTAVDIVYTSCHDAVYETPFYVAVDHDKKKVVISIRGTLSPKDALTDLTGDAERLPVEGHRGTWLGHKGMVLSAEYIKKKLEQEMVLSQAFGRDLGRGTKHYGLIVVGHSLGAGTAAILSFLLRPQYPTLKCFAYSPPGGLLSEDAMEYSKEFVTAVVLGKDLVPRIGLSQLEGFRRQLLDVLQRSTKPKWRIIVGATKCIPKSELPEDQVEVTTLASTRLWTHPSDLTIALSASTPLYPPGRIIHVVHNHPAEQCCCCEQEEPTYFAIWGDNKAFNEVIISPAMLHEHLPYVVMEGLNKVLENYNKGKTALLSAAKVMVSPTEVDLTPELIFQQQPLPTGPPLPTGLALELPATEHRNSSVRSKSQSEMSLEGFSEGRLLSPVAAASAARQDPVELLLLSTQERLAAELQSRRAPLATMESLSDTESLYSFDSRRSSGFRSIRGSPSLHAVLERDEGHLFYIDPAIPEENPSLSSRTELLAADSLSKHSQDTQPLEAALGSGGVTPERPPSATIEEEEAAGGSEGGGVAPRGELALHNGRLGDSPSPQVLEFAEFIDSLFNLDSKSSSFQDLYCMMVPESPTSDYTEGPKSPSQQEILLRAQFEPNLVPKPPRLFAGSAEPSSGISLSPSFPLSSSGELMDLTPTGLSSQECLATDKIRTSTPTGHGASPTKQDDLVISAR
In short: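 Mouse brain membrane proteome (2 mg/mL) preincubated with inhibitor or DMSO vehicle for 30 min at r.t., then labelled with MB064 at 250 nM final for 20 min at r.t. and quenched in Laemmli buffer. Fluorescent bands were quantified against vehicle set to 100%, and IC50 was taken from a variable-slope log(inhibitor) vs normalized response fit. n = 3.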

[2] = target: T2, Diacylglycerol lipase-alpha (Homo sapiens, UniProt Q9Y4D2); assay: Inhibition of recombinant human DAGLalpha expressed in HEK293T cell membranes overexpressing MAGL using natural substrate 1-stearoyl-2-arachidonoly-sn-glycerol by fluorescence based assay; parameters: species or system HEK-293T
T2 sequence (Q9Y4D2 whole entry): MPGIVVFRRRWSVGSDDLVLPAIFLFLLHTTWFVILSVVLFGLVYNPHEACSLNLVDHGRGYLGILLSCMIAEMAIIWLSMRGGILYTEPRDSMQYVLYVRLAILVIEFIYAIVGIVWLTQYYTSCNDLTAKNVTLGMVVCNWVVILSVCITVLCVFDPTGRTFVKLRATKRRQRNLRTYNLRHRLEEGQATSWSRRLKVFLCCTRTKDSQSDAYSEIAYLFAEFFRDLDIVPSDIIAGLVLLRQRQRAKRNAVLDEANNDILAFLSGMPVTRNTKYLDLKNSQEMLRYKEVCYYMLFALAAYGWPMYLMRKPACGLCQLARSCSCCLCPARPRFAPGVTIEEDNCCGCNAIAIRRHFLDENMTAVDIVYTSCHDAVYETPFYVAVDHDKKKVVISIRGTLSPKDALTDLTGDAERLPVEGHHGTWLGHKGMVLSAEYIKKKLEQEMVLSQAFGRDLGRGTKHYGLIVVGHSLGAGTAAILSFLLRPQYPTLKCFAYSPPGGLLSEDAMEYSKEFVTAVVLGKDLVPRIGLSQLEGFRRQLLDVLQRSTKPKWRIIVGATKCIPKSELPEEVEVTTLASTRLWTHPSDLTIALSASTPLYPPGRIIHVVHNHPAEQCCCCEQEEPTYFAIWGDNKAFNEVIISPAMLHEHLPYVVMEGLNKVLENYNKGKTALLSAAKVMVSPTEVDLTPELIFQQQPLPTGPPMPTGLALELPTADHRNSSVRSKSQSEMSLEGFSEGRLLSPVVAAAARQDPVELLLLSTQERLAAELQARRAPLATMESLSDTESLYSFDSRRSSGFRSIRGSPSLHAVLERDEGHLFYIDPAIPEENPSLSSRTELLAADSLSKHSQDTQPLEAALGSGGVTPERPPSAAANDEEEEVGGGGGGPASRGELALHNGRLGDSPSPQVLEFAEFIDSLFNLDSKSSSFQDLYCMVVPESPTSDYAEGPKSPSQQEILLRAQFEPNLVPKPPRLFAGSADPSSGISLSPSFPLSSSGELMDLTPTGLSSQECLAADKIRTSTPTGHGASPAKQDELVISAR
In short: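 Real-time coupled fluorescence readout of glycerol release from hDAGLα-transfected HEK293T membranes (50 µg/mL final protein) with 100 µM SAG substrate. Added: 5 µg/mL MAGL-overexpressing membranes, 0.0075% (w/v) Triton X-100, 0.2 U/mL each glycerol kinase, glycerol-3-phosphate oxidase and HRP, 0.125 mM ATP, 10 µM Amplifu Red, 5% DMSO. n = 4.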

[3] = target: T2, Diacylglycerol lipase-alpha; assay: Inhibition of full length recombinant human DAGLalpha expressed in HEK293T cell membranes using PNP butyrate as substrate by colorimetric assay; parameters: species or system HEK-293T
In short: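 Membranes from HEK293T cells transiently transfected with human DAGLα (PEI transfection, harvested at 72 h), used at 0.05 µg/µL final protein in 50 mM HEPES pH 7.2. Activity was read colorimetrically from para-nitrophenylbutyrate hydrolysis. n = 4, mean ± SEM.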

[4] = target: T3, Monoacylglycerol lipase ABHD6 (Homo sapiens, UniProt Q9BV23); assay: Inhibition of human ABHD6 using 2-AG as natural substrate by fluorescence based assay
T3 sequence (Q9BV23 whole entry): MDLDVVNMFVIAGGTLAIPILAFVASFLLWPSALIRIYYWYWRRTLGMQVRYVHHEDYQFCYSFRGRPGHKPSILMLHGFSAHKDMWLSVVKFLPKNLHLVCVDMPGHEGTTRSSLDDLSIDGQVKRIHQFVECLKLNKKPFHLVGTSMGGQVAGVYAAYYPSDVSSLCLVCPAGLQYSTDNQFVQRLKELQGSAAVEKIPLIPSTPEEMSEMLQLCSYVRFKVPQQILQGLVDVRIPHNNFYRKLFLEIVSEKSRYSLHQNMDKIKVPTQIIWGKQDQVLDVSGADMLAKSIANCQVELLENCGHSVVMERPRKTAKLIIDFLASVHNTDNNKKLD
In short: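 Coupled fluorescence assay: 2-AG hydrolysis detected via glycerol kinase, glycerol-3-phosphate oxidase and HRP (0.2 U/mL each), 0.125 mM ATP and 10 µM Amplifu Red. Conditions: 25 µM 2-AG, 0.5% acetonitrile, 5% DMSO, ABHD6 membrane protein 40 µg/mL final. n = 4.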

[5] = tested on: Mus musculus; assay: Inhibition of fasting-induced refeeding in 18 hrs fasted C57Bl/6J mouse at 50 mg/kg, ip administered as single dose 30 mins prior to refeeding measured up to 16 hrs; format: functional, organism-based
[6] = tested on: Mus musculus; assay: Ex vivo inhibition of FP-TAMRA probe binding to carboxylesterase in mouse liver at 3 to 50 mg/kg, ip after 4 hrs by gel-based competitive activity based protein profiling assay; format: functional, organism-based
[7] = tested on: Mus musculus; assay: Toxicity in 18 hrs fasted C57Bl/6J mouse model of fasting-induced refeeding assessed as hypolocomotion at 50 mg/kg, ip administered as single dose 30 mins prior to refeeding measured after 24 hrs; format: organism-based; settings: in vivo
[8] = target: T4, Diacylglycerol lipase-alpha (Homo sapiens) (UniProt Q9Y4D2); assay: Inhibition of DH379 probe binding to full length recombinant human DAGLalpha expressed in HEK293T cell membranes at 0.1 to 10000 nM after 30 mins by gel-based competitive activity based protein profiling assay; settings: HEK-293T
T4 sequence (whole entry): T2 sequence (Q9Y4D2 whole entry)
In short: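 Membranes from HEK293T cells transiently transfected with human DAGLα were preincubated with inhibitor, then labelled with DAGL-tailored probe DH379 (1 μM, 30 min). Readout was fluorescent SDS gel. Band intensity was normalized to vehicle (100%) and fitted with a variable-slope dose-response curve. n = 3.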

[9] = target: T5, Diacylglycerol lipase-beta (Homo sapiens) (UniProt Q8NCG7); assay: Inhibition of DH379 probe binding to full length recombinant human DAGLbeta expressed in HEK293T cell membranes at 0.1 to 10000 nM after 30 mins by gel-based competitive activity based protein profiling assay; settings: HEK-293T
T5 sequence (whole entry): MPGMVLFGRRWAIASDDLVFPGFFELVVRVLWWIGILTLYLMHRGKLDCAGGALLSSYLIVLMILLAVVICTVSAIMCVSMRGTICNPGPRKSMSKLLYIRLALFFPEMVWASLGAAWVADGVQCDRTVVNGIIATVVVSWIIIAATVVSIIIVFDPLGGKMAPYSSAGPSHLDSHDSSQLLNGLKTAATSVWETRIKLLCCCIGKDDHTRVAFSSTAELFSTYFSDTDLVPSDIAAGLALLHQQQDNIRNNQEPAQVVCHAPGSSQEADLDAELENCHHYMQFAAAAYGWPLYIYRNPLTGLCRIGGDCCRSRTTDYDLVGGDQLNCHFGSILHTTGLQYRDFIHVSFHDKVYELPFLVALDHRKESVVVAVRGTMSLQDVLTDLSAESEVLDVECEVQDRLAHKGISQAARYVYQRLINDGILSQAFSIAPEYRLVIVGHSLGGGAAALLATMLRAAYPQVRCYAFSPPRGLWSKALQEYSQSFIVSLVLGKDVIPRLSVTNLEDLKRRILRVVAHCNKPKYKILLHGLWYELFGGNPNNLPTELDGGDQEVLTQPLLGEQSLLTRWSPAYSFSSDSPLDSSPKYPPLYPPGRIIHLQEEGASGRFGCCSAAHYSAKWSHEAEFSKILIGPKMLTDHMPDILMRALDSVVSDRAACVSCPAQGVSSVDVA
In short: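 HEK293T cells transiently transfected with full-length human DAGLβ cDNA (PEI:DNA 3:1), harvested at 72h; membrane fraction diluted to 1 mg/mL protein. Inhibitor-treated membranes were labelled with DAGL-tailored probe DH379 (1 μM, 30 min), then run on fluorescent SDS-PAGE. Band intensity was normalised to vehicle (100%), and IC50 was fitted to log(inhibitor) vs normalised response with variable slope; n = 3.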

[10] = target: T6, Diacylglycerol lipase-beta (Mus musculus, UniProt Q91WC9); assay: Inhibition of recombinant mouse DAGLbeta expressed in HEK293T cell membranes using PNP butyrate as substrate by colorimetric assay; parameters: species or system HEK-293T
T6 sequence (Q91WC9 whole entry): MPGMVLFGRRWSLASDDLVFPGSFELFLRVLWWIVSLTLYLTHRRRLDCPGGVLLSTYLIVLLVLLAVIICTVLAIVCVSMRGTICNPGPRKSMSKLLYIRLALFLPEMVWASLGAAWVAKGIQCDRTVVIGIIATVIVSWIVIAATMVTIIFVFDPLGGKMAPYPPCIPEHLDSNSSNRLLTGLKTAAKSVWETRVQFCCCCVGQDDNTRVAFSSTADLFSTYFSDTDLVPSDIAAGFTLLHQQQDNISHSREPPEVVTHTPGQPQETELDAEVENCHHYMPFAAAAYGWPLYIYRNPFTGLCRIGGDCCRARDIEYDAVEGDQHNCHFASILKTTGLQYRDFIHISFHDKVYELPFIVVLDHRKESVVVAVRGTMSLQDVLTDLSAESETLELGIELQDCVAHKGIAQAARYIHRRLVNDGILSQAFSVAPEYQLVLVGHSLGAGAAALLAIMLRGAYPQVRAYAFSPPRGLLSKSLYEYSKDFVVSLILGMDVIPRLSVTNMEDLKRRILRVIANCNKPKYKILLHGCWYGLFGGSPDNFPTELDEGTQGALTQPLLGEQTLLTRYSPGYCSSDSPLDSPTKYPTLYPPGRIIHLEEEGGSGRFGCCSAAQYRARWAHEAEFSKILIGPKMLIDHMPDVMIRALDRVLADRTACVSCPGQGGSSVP
In short: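 Membranes from HEK293T cells transiently transfected with mouse DAGLβ. Activity was read colorimetrically as hydrolysis of para-nitrophenylbutyrate surrogate substrate over a concentration range of inhibitor. n = 4, mean ± SEM.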

[11] = target: T2, Diacylglycerol lipase-alpha; assay: Inhibition of HT-01 probe binding to recombinant human DAGLalpha expressed in HEK293T cell membrane proteomes preincubated for 30 mins followed by HT-01 probe addition measured after 30 mins by gel-based competitive activity based protein profiling assay; format: cell membranes, HEK-293T

Row | IC50 [3] [nM] | IC50 [10] [nM] | SMILES | IC50 [2] [nM] | IC50 [4] [nM] | other results
1 |  |  | C/C=C/C=O [CROTONALDEHYDE] |  |  | inhibition [5]: Active; inhibition [6]: Active; Activity [7]: Toxic
2 |  |  | C/C=C/[C@@H](O)C#N |  |  | inhibition [5]: Active; inhibition [6]: Active; Activity [7]: Toxic
3 | 2.51 | 12.6 | O=C(N1CCCCC1Cc1ccccc1)n1ncc(C(O)(c2ccccc2)c2ccccc2)n1 (configuration not stated) |  | 20 | inhibition [8]: Active; inhibition [9]: Active
4 | 25.1 | 79.4 | O=C(N1CCCCC1Cc1ccccc1)n1cc(C(O)(c2ccccc2)c2ccccc2)nn1 (configuration not stated) |  | 39.8 | 
5 | 63.1 | 12600 | CCC1CCCCN1C(=O)n1ncc(C(O)(c2ccccc2)c2ccccc2)n1 (configuration not stated) |  |  | 
6 | 20 | 20000 | CCC1CCCCN1C(=O)n1cc(-c2ccc(-c3ccccc3)cc2)nn1 (configuration not stated) |  |  | 

Row | SMILES | IC50 [3] [nM] | IC50 [10] [nM] | IC50 [2] [nM] | IC50 [4] [nM] | other results
7 | O=C(N1CCCC[C@@H]1Cc1ccccc1)n1cc(-c2ccc(-c3ccccc3)cc2)nn1 | 0.794 |  | 25.1 | 2.51 | IC50 [1]: 7.94 nM
8 | O=C(N1CCCC[C@H]1Cc1ccccc1)n1cc(-c2ccc(-c3ccccc3)cc2)nn1 | 39.8 |  | 794 | 631 | IC50 [1]: 631 nM
9 | O=C(N1CCCCC1Cc1ccccc1)n1cc(-c2ccc(-c3ccccc3)cc2)nn1 (racemic) | 1.26 to 6.31 |  | 126 | 39.8 | inhibition [8]: Active; inhibition [9]: Active; IC50 [11]: 2300 nM
